According to ChEMBL document CHEMBL2331435, “Structure-activity relationship study of vitamin k derivatives yields highly potent neuroprotective agents” (J Med Chem, 2013):
Calls of active or inactive are those of the source. The rule behind the calls is not given here.

How the values were obtained:
[1] = Neurotoxicity in mouse HT22 cells assessed as cell viability after 24 hrs by MTS assay; assay type: toxicity, cell-based, HT-22; details: read-out: TC50
Procedure, shortened: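 HT22 cells were seeded at 5.0 × 10^3 per well, cultured overnight, and treated with a range of compound concentrations without glutamate for 24 h. MTS was added for 2 h and absorbance read at 490 nm. Viability was expressed as percent of untreated cells, and TC50 was fit from titration curves (7- or 12-point, n = 3–4).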

[2] = Therapeutic index, ratio of cytotoxic TC50 for mouse HT22 cells to neuroprotective PD50 for mouse HT22 cells; assay type: cell-based, HT-22; details: read-out: TI
[3] = tested on: Radical scavenging activity; assay: Antioxidant activity assessed as DPPH free radical scavenging activity at 20 uM; assay type: functional
Procedure, shortened: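 Test agents at 20 μM final, added to 100 μM DPPH in methanol; absorbance at 517 nm monitored immediately for 10 min. Trolox and ascorbic acid served as positive controls, and the rate of absorbance loss was taken as antioxidant potency.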

[4] = tested on: HT-22; assay: Neuroprotective activity in mouse HT22 cells assessed as prevention from glutamate-induced oxidative cell death by MTS assay; assay type: functional
Procedure, shortened: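 HT22 cells grown in high-glucose DMEM with 10% FBS and antibiotic-antimycotic at 37°C, 5% CO2. Seeded at 5.0 × 10^3 cells/well overnight, then given 10 mM glutamate (final) plus compound from DMSO stock. MTS added 24 h after treatment, 2 h at 37°C, A490 read. Viability taken as % of untreated cells. PC50 from 12-point titrations; experiments repeated at least four times.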

[5] = target: T1, Serine/threonine-protein phosphatase PGAM5, mitochondrial (Mus musculus) (UniProt Q8BX10); assay: Inhibition of glutamate-induced increase in lower band of PGAM5 in mouse HT22 cells at 500 nM after 16 hrs by Western blotting analysis; assay type: cell-based; details: HT-22
T1 sequence (whole entry): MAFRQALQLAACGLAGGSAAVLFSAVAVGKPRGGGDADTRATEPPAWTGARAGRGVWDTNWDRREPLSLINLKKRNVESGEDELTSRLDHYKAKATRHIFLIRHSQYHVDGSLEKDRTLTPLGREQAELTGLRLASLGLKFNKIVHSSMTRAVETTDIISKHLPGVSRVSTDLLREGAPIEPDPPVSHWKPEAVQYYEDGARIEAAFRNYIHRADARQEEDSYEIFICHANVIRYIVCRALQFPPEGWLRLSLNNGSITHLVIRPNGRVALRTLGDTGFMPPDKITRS
Procedure, shortened: (§1)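 HT22 cells were treated with 10 mM glutamate plus compound for 16 h, harvested, and lysed in low-salt buffer (50 mM Tris-HCl pH 7.4, 150 mM NaCl, 10% glycerol, Triton X-100, protease/phosphatase inhibitors) for 30 min with a brief sonication. Lysates were run on 4–12% gels and immunoblotted for phospho-Drp1 Ser637, total Drp1, PGAM5, actin and α-tubulin, then analyzed by densitometry.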

[6] = target: Dynamin-1-like protein (Mus musculus) (UniProt Q8K1M6); assay: Inhibition of glutamate-induced decrease in DRP1 phosphorylation at serine 637 in mouse HT22 cells at 500 nM after 16 hrs by Western blotting analysis; assay type: cell-based; details: HT-22; procedure, shortened: as §1
[7] = tested on: HT-22; assay: Neuroprotective activity in mouse HT22 cells assessed as prevention from tBuOOH-induced oxidative cell death after 3 hrs by MTS assay; assay type: functional, cell-based
Procedure, shortened: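 HT22 cells were seeded at 5.0 × 10^3 per well and cultured overnight, then exposed to 50 μM t-BuOOH (final) plus compound for 3 h. Medium was removed, cells were washed with HBSS and returned to normal medium. MTS was added 24 h after initial treatment, absorbance was read at 490 nm after 2 h, and viability was expressed as percent of untreated cells.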

[8] = tested on: HT-22; assay: Antioxidant activity in mouse HT22 cells assessed as upregulation of NQO1 protein expression 8 hrs by Western blotting analysis; assay type: functional, cell-based
[9] = tested on: HT-22; assay: Antioxidant activity in mouse HT22 cells assessed as upregulation of HO1 protein expression 8 hrs by Western blotting analysis; assay type: functional, cell-based
[10] = tested on: HT-22; assay: Neuroprotective activity in mouse HT22 cells assessed as reduction of glutamate-induced mitochondrial fragmentation at 250 nM after 8 hrs by Mitotracker DR staining-based fluorescence microscopic analysis; assay type: functional, cell-based
Procedure, shortened: (§2)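 HT22 cells were given 10 mM glutamate plus compound for 8 h, then co-stained with MitoSOX Red (5 μM final) and Mitotracker Deep Red (10 nM final) for 20 min. Cells were washed twice with HBSS and imaged live by fluorescence microscopy in HBSS.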

[11] = tested on: HT-22; assay: Neuroprotective activity in mouse HT22 cells assessed as reduction of glutamate-induced mitochondrial superoxide generation at 250 nM after 8 hrs by MitoSOX RED staining-based fluorescence microscopic analysis; assay type: functional, cell-based; procedure, shortened: as §2
[12] = tested on: HT-22; assay: Antioxidant activity in mouse HT22 cells assessed as upregulation of NQO1 gene expression at 250 nM after 16 hrs by qRT-PCR analysis in the absence of glutamate; assay type: functional, cell-based
Procedure, shortened: (§3)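 HT22 cells were seeded at 3.0 × 10^5 per well and cultured overnight, then treated with or without 10 mM glutamate plus compound (DMSO stock) for 16 h. Cells were trypsinized and washed in cold Ca/Mg-free HBSS. HO-1 and NQO-1 mRNA were measured by qRT-PCR with β2-microglobulin as reference gene, and fold change was calculated by the Livak method.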

[13] = tested on: HT-22; assay: Antioxidant activity in mouse HT22 cells assessed as upregulation of HO1 gene expression at 250 nM after 16 hrs by qRT-PCR analysis in the absence of glutamate; assay type: functional, cell-based; procedure, shortened: as §3
[14] = tested on: HT-22; assay: Antioxidant activity in mouse HT22 cells assessed as reduction in glutamate-induced upregulation of HO1 gene expression at 250 nM after 16 hrs by qRT-PCR analysis relative to untreated control; assay type: functional, cell-based; procedure, shortened: as §3
[15] = tested on: HT-22; assay: Antioxidant activity in mouse HT22 cells assessed as reduction in glutamate-induced upregulation of NQO1 gene expression at 250 nM after 16 hrs by qRT-PCR analysis relative to glutamate-treated control; assay type: functional, cell-based; procedure, shortened: as §3
[16] = tested on: HT-22; assay: Antioxidant activity in mouse HT22 cells assessed as prevention of glutamate-induced intracellular accumulation of free radicals at 250 nM after 8 hrs by spectrofluorometric analysis; assay type: functional, cell-based
Procedure, shortened: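 HT22 cells were seeded at 5.0 × 10^3 per well and cultured overnight, then given 10 mM glutamate plus compound for 8 h. Rho123 was added at 5 μM final for 20 min, cells were washed twice with HBSS, and oxidized Rho123 fluorescence was read at 500 nm excitation and 536 nm emission.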

[17] = tested on: HT-22; assay: Antioxidant activity in mouse HT22 cells assessed as reduction in glutamate-induced upregulation of HO1 gene expression at 250 nM after 16 hrs by qRT-PCR analysis relative to glutamate-treated control; assay type: functional, cell-based; procedure, shortened: as §3
[18] = tested on: HT-22; assay: Antioxidant activity in mouse HT22 cells assessed as prevention of glutamate-induced GSH depletion at 25 uM; assay type: functional, cell-based
Procedure, shortened: (§4)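 HT22 cells were exposed to 10 mM glutamate plus compound (DMSO stock) for 8 h. Total glutathione (reduced plus oxidized) in the supernatant of the cell homogenate was measured with a glutathione reductase enzymatic recycling kit. GSH reacts with DTNB to give TNB, read at 405 nm.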

[19] = tested on: Mus musculus; assay: Toxicity in BALB/cByJ mouse assessed as biochemical parameters at 50 mg/kg, ip daily for 3 weeks measured 2 hrs after final injection; assay type: organism-based; design: dose 50 mg/kg, route intraperitoneal; details: in vivo
[20] = tested on: Mus musculus; assay: Toxicity in BALB/cByJ mouse assessed as outward signs of distress at 50 mg/kg, ip daily for 3 weeks measured 2 hrs after final injection; assay type: organism-based; design: dose 50 mg/kg, route intraperitoneal; details: in vivo
[21] = tested on: Mus musculus; assay: Toxicity in BALB/cByJ mouse assessed as outward signs of pain at 50 mg/kg, ip daily for 3 weeks measured 2 hrs after final injection; assay type: organism-based; design: dose 50 mg/kg, route intraperitoneal; details: in vivo
[22] = target: T1, Serine/threonine-protein phosphatase PGAM5, mitochondrial (Mus musculus); assay: Inhibition of glutamate-induced increase in lower band of PGAM5 in mouse HT22 cells at 125 nM after 16 hrs by Western blotting analysis; assay type: cell-based; details: HT-22; procedure, shortened: as §1
[23] = target: Dynamin-1-like protein (Mus musculus) (UniProt Q8K1M6); assay: Inhibition of glutamate-induced decrease in DRP1 phosphorylation at serine 637 in mouse HT22 cells at 125 nM after 16 hrs by Western blotting analysis; assay type: cell-based; details: HT-22; procedure, shortened: as §1
[24] = tested on: Mus musculus; assay: Toxicity in BALB/cByJ mouse assessed as weight loss at 50 mg/kg, ip daily for 3 weeks measured 2 hrs after final injection; assay type: organism-based; design: dose 50 mg/kg, route intraperitoneal; details: in vivo
[25] = tested on: HT-22; assay: Antioxidant activity in mouse HT22 cells assessed as prevention of glutamate-induced GSH depletion at 50 uM; assay type: functional, cell-based; procedure, shortened: as §4
[26] = tested on: HT-22; assay: Antioxidant activity in mouse HT22 cells assessed as prevention of glutamate-induced GSH depletion at 5 uM; assay type: functional, cell-based; procedure, shortened: as §4

Chain of Dynamin-1-like protein (Mus musculus) (Q8K1M6 whole entry): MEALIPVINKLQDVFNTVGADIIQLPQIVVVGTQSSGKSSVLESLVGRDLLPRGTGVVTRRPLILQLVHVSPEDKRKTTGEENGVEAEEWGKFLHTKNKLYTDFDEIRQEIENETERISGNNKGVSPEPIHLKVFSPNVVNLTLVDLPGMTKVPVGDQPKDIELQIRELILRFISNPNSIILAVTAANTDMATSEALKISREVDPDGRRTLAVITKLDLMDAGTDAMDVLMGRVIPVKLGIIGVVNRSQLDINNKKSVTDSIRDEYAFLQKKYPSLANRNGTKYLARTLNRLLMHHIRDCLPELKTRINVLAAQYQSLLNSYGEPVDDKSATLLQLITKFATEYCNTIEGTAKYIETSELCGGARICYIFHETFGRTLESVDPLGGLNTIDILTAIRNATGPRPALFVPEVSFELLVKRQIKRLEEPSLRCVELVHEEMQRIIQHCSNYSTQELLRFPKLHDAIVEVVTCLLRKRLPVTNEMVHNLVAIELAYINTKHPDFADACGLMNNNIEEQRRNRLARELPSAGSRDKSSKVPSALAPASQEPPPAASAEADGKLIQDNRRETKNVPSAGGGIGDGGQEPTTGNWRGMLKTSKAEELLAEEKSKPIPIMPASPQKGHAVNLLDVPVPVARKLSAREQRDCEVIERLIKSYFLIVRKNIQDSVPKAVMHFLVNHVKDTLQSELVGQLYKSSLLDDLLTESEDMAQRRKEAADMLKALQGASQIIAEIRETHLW

SMILES | CC50 at 24 h [1] [µM] | selectivity ratio [2] | PD50 [4] [nM] | other results
O=C1C=C(NCc2ccccn2)C(=O)c2ccccc21 | 50 | 54 | – | –
O=C1O[C@H]([C@@H](O)CO)C(O)=C1O | – | – | – | Activity [3]: Active
O=C1C=C(Nc2ccccc2)C(=O)c2ccccc21 | 7 | 109 | 64 | –
NC1=CC(=O)c2ccccc2C1=O | 49 | 803 | 61 | –
CN(Cc1ccccc1)C1=CC(=O)c2ccccc2C1=O | > 100 | 781 | – | –
O=C1C=C(NCC2CCCCC2)C(=O)c2ccccc21 | > 100 | > 1850 | 54 | –
O=C1C=C(NC2CCCC2)C(=O)c2ccccc21 | 44 | 108 | – | –
CC1=C(N)C(=O)c2ccccc2C1=O | 54 | 31 | – | –
O=C1C=C(NCc2ccncc2)C(=O)c2ccccc21 | 80 | 1110 | 72 | –
CCNC1=CC(=O)c2ccccc2C1=O | 81 | 106 | – | –
Cc1ccc(CNC2=CC(=O)c3ccccc3C2=O)cc1 | > 100 | > 1520 | 66 | –
CCCNC1=CC(=O)c2ccccc2C1=O | 30 | 91 | – | –
C#CCNC1=CC(=O)c2ccccc2C1=O | 53 | 442 | 120 | –
CC(C)NC1=CC(=O)c2ccccc2C1=O | 46 | 27 | – | –
O=C1C=CC(=O)c2ccccc21 [NAPHTHOQUINONE] | 19 | 12 | – | –
CN(C)C1=CC(=O)c2ccccc2C1=O | > 100 | > 407 | 246 | –
O=C1C=C(O)C(=O)c2ccccc21 [LAWSONE] | > 100 | 100 | – | –

SMILES | CC50 at 24 h [1] [µM] | selectivity ratio [2] | PD50 [4] [nM] | other results
CC1=CC(=O)c2ccccc2C1=O [MENADIONE] | 19 | 24 | 797 | –
COC(=O)c1ccc(CNC2=CC(=O)c3ccccc3C2=O)cc1 | > 100 | 431 | – | –
O=C1C=C(NCc2cccc(C(F)(F)F)c2)C(=O)c2ccccc21 | > 100 | > 2220 | 45 | –
CC(C)=CCC/C(C)=C/CC/C(C)=C/CC/C(C)=C/CC1=C(C)C(=O)c2ccccc2C1=O [MENATETRENONE] | > 100 | – | 432 | inhibition [5]: Active; inhibition [6]: Active; Activity [7]: Active; Activity [8]: inactive; Activity [9]: inactive; Activity [10]: Active; Activity [11]: Active; Activity [12]: inactive; Activity [13]: inactive; Activity [14]: inactive; Activity [15]: inactive; Activity [3]: inactive; Activity [16]: Active; Activity [17]: Active
O=C1C=C(NCc2cccnc2)C(=O)c2ccccc21 | 37 | 172 | – | –
Cc1c(C)c2c(c(C)c1O)CCC(C)(C(=O)O)O2 (centres undefined) | – | – | – | Activity [7]: inactive; Activity [3]: Active; Activity [18]: inactive
CC1=C(C)C(=O)c2ccccc2C1=O | 30 | 254 | – | –
O=C(O)C1=CC(=O)c2ccccc2C1=O | > 100 | 140 | – | –
CNC1=CC(=O)c2ccccc2C1=O | > 100 | 74 | – | –
O=C1C=C(NCc2ccc(Cl)c(Cl)c2)C(=O)c2ccccc21 | > 100 | > 2170 | 46 | –
O=C1C=C(NCc2ccccc2)C(=O)c2ccccc21 | > 100 | > 1140 | 88 | Activity [19]: Non-toxic; Activity [20]: Non-toxic; Activity [21]: Non-toxic; inhibition [22]: Active; inhibition [23]: Active; Activity [7]: Active; Activity [8]: inactive; Activity [9]: inactive; Activity [10]: Active; Activity [11]: Active; Activity [12]: inactive; Activity [13]: inactive; Activity [14]: inactive; Activity [15]: inactive; Activity [3]: inactive; Activity [16]: Active; Activity [17]: Active; Activity [24]: Non-toxic
COc1ccc(CNC2=CC(=O)c3ccccc3C2=O)cc1 | > 100 | 877 | – | –
O=C1C=C(NCc2ccc(Cl)cc2)C(=O)c2ccccc21 | > 100 | > 1700 | 59 | –
CN1C(=O)C(Cc2c[nH]c3ccccc23)NC1=S (centres undefined) | – | – | – | Activity [25]: inactive
O=C1C=C(NCCc2ccccc2)C(=O)c2ccccc21 | > 100 | 171 | – | –
COC1=C(OC)C(=O)C(CCCCCCCCCCO)=C(C)C1=O | – | – | – | Activity [26]: inactive
COC1=C(OC)C(=O)C(C/C=C(\C)CC/C=C(\C)CC/C=C(\C)CC/C=C(\C)CC/C=C(\C)CC/C=C(\C)CC/C=C(\C)CC/C=C(\C)CC/C=C(\C)CCC=C(C)C)=C(C)C1=O | – | – | – | Activity [7]: inactive
